Data published in the M2OR odorant receptor database.

Experiments:
Conditions in all cases: stereoisomer not certain
UniProt Q7TR71 = target: T1, UniProt Q7TR71
T1 sequence (whole entry): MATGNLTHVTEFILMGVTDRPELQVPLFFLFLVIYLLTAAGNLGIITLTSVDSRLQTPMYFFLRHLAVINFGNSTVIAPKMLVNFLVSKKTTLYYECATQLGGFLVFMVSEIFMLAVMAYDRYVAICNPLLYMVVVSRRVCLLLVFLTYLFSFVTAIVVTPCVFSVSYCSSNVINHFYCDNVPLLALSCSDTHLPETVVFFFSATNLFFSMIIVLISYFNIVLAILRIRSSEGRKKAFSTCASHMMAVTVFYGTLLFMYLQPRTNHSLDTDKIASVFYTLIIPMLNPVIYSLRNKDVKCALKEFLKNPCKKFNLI
Outline: (§1)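 Each entry records the cell line, G-protein, co-transfected protein and tags used. Methods varied with the source, often transient luciferase assays in mammalian cell lines. A receptor–molecule pair is called responsive (active) if the original authors judged its signal statistically different from baseline and non-responsive (inactive) otherwise.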

UniProt Q7TRA3 = target: T2, UniProt Q7TRA3
T2 sequence (whole entry): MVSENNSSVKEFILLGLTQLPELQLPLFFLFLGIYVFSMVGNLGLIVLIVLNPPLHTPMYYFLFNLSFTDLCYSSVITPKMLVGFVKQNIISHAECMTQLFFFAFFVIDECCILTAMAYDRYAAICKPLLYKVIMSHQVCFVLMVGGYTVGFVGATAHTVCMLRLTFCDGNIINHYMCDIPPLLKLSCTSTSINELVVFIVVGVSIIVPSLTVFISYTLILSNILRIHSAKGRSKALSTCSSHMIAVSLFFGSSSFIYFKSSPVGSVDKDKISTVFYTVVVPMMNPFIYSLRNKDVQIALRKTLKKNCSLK
Outline: as §1

UniProt Q7TRE4 = target: T3, UniProt Q7TRE4
T3 sequence (whole entry): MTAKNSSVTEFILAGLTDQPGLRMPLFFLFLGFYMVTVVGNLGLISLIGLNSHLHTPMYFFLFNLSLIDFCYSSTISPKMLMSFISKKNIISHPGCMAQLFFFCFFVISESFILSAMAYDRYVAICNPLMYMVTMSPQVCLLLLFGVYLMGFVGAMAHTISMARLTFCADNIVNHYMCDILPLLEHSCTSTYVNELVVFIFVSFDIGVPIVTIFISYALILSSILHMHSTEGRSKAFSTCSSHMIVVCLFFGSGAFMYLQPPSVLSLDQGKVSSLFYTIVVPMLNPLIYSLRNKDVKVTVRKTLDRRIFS
Outline: as §1

UniProt Q7TRN9 = target: T4, UniProt Q7TRN9
T4 sequence (whole entry): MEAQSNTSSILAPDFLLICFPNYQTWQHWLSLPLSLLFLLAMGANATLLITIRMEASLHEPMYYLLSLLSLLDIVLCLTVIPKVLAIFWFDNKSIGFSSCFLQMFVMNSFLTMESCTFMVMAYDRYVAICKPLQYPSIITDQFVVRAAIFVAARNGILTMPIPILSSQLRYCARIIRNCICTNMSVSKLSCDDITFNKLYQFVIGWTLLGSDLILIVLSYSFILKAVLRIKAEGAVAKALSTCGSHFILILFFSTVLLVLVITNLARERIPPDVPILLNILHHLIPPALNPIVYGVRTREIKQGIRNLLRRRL
Outline: as §1

UniProt Q7TRR8 = target: T5, UniProt Q7TRR8
T5 sequence (whole entry): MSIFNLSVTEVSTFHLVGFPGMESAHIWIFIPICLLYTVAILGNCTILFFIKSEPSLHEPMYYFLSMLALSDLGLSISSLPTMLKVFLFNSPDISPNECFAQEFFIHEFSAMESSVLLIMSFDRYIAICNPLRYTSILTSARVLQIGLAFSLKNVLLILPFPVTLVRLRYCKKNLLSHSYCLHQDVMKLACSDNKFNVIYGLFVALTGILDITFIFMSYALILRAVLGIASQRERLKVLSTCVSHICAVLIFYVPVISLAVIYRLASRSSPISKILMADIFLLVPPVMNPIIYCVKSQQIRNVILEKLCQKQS
Outline: as §1

UniProt Q7TRW1 = target: T6, UniProt Q7TRW1
T6 sequence (whole entry): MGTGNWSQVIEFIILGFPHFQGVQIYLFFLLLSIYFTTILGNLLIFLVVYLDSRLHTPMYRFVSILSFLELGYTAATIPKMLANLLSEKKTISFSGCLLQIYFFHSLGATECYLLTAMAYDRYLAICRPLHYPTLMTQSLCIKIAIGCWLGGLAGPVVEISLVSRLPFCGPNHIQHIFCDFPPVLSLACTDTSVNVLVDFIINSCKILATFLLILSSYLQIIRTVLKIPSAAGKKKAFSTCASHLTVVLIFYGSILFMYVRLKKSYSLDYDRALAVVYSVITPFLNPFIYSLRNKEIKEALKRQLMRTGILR
Outline: as §1

UniProt Q8VEU7 = target: T7, UniProt Q8VEU7
T7 sequence (whole entry): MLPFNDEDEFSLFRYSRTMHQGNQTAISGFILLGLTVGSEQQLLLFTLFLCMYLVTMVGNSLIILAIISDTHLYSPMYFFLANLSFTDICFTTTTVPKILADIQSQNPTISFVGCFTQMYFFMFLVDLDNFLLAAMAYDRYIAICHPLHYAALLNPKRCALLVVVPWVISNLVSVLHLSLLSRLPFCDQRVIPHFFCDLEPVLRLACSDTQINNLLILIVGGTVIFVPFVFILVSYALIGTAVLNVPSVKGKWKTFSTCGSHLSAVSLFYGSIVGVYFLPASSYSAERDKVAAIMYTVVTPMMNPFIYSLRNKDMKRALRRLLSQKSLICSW
Outline: as §1

UniProt Q8VF05 = target: T8, UniProt Q8VF05
T8 sequence (whole entry): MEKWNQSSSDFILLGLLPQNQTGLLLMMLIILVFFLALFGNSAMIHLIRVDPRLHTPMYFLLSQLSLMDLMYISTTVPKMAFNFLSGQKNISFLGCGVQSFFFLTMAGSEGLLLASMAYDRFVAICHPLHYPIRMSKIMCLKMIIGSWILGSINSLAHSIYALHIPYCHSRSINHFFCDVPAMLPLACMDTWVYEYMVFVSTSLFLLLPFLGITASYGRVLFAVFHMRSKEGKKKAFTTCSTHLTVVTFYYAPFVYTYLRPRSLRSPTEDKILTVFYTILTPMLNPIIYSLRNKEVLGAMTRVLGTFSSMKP
Outline: as §1

UniProt Q7TR79 = target: T9, UniProt Q7TR79
T9 sequence (whole entry): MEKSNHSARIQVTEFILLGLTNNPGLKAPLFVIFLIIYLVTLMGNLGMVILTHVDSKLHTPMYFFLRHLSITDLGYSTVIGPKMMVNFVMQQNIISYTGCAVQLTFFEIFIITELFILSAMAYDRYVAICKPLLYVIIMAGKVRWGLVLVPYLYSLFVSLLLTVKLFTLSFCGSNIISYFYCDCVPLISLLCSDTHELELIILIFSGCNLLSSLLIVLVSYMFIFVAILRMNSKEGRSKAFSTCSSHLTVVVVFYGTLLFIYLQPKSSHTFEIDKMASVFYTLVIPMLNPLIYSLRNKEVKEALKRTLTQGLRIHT
Outline: as §1

UniProt Q7TRX0 = target: T10, UniProt Q7TRX0
T10 sequence (whole entry): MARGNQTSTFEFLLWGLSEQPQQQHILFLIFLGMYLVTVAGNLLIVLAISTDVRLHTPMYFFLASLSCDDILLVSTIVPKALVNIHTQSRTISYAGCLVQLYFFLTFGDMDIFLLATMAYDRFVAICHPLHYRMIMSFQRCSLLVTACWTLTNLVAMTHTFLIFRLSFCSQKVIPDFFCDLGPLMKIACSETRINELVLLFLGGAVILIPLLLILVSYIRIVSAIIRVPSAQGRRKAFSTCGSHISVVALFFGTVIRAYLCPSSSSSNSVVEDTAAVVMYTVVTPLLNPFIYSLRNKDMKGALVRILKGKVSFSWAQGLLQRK
Outline: as §1

UniProt Q7TRM0 = target: T11, UniProt Q7TRM0
T11 sequence (whole entry): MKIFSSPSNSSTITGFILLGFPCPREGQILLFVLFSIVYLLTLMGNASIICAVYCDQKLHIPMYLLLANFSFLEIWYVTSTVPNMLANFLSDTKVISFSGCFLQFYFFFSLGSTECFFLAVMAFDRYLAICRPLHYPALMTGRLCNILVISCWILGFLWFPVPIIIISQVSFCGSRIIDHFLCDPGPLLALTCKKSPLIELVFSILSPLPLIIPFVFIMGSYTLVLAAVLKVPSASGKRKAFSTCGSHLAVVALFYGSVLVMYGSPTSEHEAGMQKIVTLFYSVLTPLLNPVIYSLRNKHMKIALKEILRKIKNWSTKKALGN
Outline: as §1

Measured: odorant receptor agonist call

CCCCCO
inactive: UniProt Q7TR71 | UniProt Q7TRA3 | UniProt Q7TRE4 | UniProt Q7TRN9 | UniProt Q7TRR8 | UniProt Q7TRW1 | UniProt Q8VEU7 | UniProt Q8VF05

CC(C)CS
inactive: UniProt Q7TR79 | UniProt Q7TRX0

CCCCCCCC(=O)[O-].[H+]
inactive: UniProt Q7TR71 | UniProt Q7TRA3 | UniProt Q7TRE4 | UniProt Q7TRM0 | UniProt Q7TRR8 | UniProt Q7TRW1 | UniProt Q8VEU7 | UniProt Q8VF05
active: UniProt Q7TRN9

CC(C)CCN
inactive: UniProt Q7TR79 | UniProt Q7TRX0

O=C(OCc1ccccc1)c1ccccc1O
inactive: UniProt Q7TR79 | UniProt Q7TRX0

CCC=CCCC=CC=O
inactive: UniProt Q7TR79 | UniProt Q7TRX0

CC(C)=C1CCC(C)CC1=O (configuration not stated)
inactive: UniProt Q7TR79 | UniProt Q7TRX0

CCCC(=O)C(C)=O
active: UniProt Q8VF05
inactive: UniProt Q7TR71 | UniProt Q7TR79 | UniProt Q7TRA3 | UniProt Q7TRE4 | UniProt Q7TRW1 | UniProt Q7TRX0 | UniProt Q8VEU7

C=CC(=C)CCC=C(C)CCC=C(C)C
inactive: UniProt Q7TR79 | UniProt Q7TRX0

C=C(C)C1CCC2(C)OC2C1 (configuration not stated)
inactive: UniProt Q7TR79 | UniProt Q7TRX0

O=C([O-])CCCCCCCC(=O)[O-].[H+].[H+]
inactive: UniProt Q7TR79 | UniProt Q7TRM0 | UniProt Q7TRN9 | UniProt Q7TRR8 | UniProt Q7TRX0

O=C([O-])CCCCCCC(=O)[O-].[H+].[H+]
inactive: UniProt Q7TR79 | UniProt Q7TRM0 | UniProt Q7TRN9 | UniProt Q7TRR8 | UniProt Q7TRX0

CCSCC
inactive: UniProt Q7TR79 | UniProt Q7TRX0

Cc1ccc(OC(=O)C(C)C)cc1
inactive: UniProt Q7TR79 | UniProt Q7TRX0

CC12CCC(CC1=O)C2(C)C (configuration not stated)
inactive: UniProt Q7TR79 | UniProt Q7TRA3 | UniProt Q7TRE4 | UniProt Q7TRW1 | UniProt Q7TRX0 | UniProt Q8VF05
active: UniProt Q7TR71 | UniProt Q8VEU7

CSSCc1ccco1
inactive: UniProt Q7TR79 | UniProt Q7TRX0

CCCCCCCCCCCO
inactive: UniProt Q7TR79 | UniProt Q7TRX0

CCCCCCC(=O)[O-].[H+]
inactive: UniProt Q7TR71 | UniProt Q7TRA3 | UniProt Q7TRE4 | UniProt Q7TRM0 | UniProt Q7TRR8 | UniProt Q7TRW1 | UniProt Q8VEU7 | UniProt Q8VF05
active: UniProt Q7TRN9

CCc1ccccc1O
inactive: UniProt Q7TR79 | UniProt Q7TRX0

CCC(C(=O)O)c1ccccc1 (configuration not stated)
inactive: UniProt Q7TR71 | UniProt Q7TRA3 | UniProt Q7TRE4 | UniProt Q7TRW1 | UniProt Q8VEU7 | UniProt Q8VF05
